# According to ChEMBL document CHEMBL1275413, “Comparison of antimicrobial resistance profiles among extended-spectrum-beta-lactamase-producing and acquired AmpC beta-lactamase-producing Escherichia coli isolates from Canadian intensive care units” (2008):
# Experiments:
# Format in all cases: functional
# Escherichia coli [1] = test: Antibacterial activity against ESBL-producing Escherichia coli isolate by broth microdilution method
# Method in brief: (§1)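 Clinical E. coli isolates from Canadian ICUs (CAN-ICU), one per patient and site, genotypically confirmed ESBL or acquired AmpC producers. AmpC groups (EBC, DHA, FOX, CIT) were typed by multiplex PCR and sequencing. Isolates were stored at −80°C in skim milk and subcultured twice from frozen stock. MICs were determined in triplicate by CLSI broth microdilution.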
# Escherichia coli [2] = test: Antibacterial activity against ESBL-producing Escherichia coli assessed as sensitive isolates by broth microdilution method; method in brief: as §1
# Escherichia coli [3] = test: Antibacterial activity against AmpC-producing Escherichia coli isolate by broth microdilution method; method in brief: as §1
# Escherichia coli [4] = test: Antibacterial activity against AmpC-producing Escherichia coli assessed as sensitive isolates by broth microdilution method; method in brief: as §1
# Escherichia coli [5] = test: Antibacterial activity against ESBL-producing Escherichia coli assessed as resistant isolates by broth microdilution method
# Method in brief: (§2)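 ICU clinical E. coli isolates, with ESBL or acquired AmpC genotype confirmed (AmpC families by multiplex PCR and sequencing), were stored at −80°C in skim milk and subcultured twice from frozen stock. MICs were determined in triplicate by CLSI broth microdilution. The panel included ampicillin, piperacillin-tazobactam, ceftriaxone, cefepime, cefoxitin, gentamicin, fluoroquinolones, carbapenems, doxycycline, tigecycline and trimethoprim-sulfamethoxazole.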
# Escherichia coli [6] = test: Antibacterial activity against AmpC-producing Escherichia coli assessed as resistant isolates by broth microdilution method; method in brief: as §2
# Escherichia coli [7] = test: Antibacterial activity against AmpC-producing Escherichia coli isolate by broth microdilution method in presence of Tazobactam; method in brief: as §1
# Escherichia coli [8] = test: Antibacterial activity against ESBL-producing Escherichia coli assessed as resistant isolates by broth microdilution method in presence of Tazobactam; method in brief: as §2
# Escherichia coli [9] = test: Antibacterial activity against AmpC-producing Escherichia coli assessed as sensitive isolates by broth microdilution method in presence of Tazobactam; method in brief: as §1
# Escherichia coli [10] = test: Antibacterial activity against ESBL-producing Escherichia coli assessed as sensitive isolates by broth microdilution method in presence of Tazobactam; method in brief: as §1
# Escherichia coli [11] = test: Antibacterial activity against ESBL-producing Escherichia coli isolate by broth microdilution method in presence of Tazobactam; method in brief: as §1
Compound,MIC50 (Escherichia coli [1]),MIC90 (Escherichia coli [1]),Activity (Escherichia coli [2]),MIC50 (Escherichia coli [3]),MIC90 (Escherichia coli [3]),Activity (Escherichia coli [4]),MIC (Escherichia coli [1]),MIC (Escherichia coli [3]),Activity (Escherichia coli [5]),Activity (Escherichia coli [6]),MIC50 (Escherichia coli [7]),MIC90 (Escherichia coli [7]),Activity (Escherichia coli [8]),Activity (Escherichia coli [9]),Activity (Escherichia coli [10]),MIC50 (Escherichia coli [11]),MIC90 (Escherichia coli [11])
CN(C)c1cc(NC(=O)CNC(C)(C)C)c(O)c2c1C[C@H]1C[C@H]3[C@H](N(C)C)C(O)=C(C(N)=O)C(=O)[C@@]3(O)C(O)=C1C2=O [TIGECYCLINE],0.5 µg/mL,1 µg/mL,100%,0.25 µg/mL,0.5 µg/mL,100%,–,–,–,–,–,–,–,–,–,–,–
C[C@@H](O)[C@H]1C(=O)N2C(C(=O)O)=C(S[C@@H]3CN[C@H](C(=O)N(C)C)C3)[C@H](C)[C@H]12 [MEROPENEM],≤ 0.12 µg/mL,≤ 0.12 µg/mL,100%,≤ 0.12 µg/mL,≤ 0.12 µg/mL,100%,≤ 0.12 µg/mL,≤ 0.12 µg/mL,–,–,–,–,–,–,–,–,–
CO/N=C(\C(=O)N[C@@H]1C(=O)N2C(C(=O)O)=C(CSc3nc(=O)c(O)nn3C)CS[C@H]12)c1csc(N)n1 [CEFTRIAXONE],128 µg/mL,> 256 µg/mL,5.6%,16 µg/mL,64 µg/mL,44.4%,–,–,83.3%,11.1%,–,–,–,–,–,–,–
CC1(C)S[C@@H]2[C@H](NC(=O)[C@H](N)c3ccccc3)C(=O)N2[C@H]1C(=O)O [AMPICILLIN],> 256 µg/mL,> 256 µg/mL,–,> 256 µg/mL,> 256 µg/mL,–,> 256 µg/mL,> 256 µg/mL,100%,100%,–,–,–,–,–,–,–
CCN1CCN(C(=O)N[C@@H](C(=O)N[C@@H]2C(=O)N3[C@@H]2SC(C)(C)[C@@H]3C(=O)O)c2ccccc2)C(=O)C1=O [PIPERACILLIN],–,–,–,–,–,–,–,–,–,–,2 µg/mL,8 µg/mL,5.6%,100%,94.4%,2 µg/mL,8 µg/mL
C[C@@H](O)[C@H]1C(=O)N2C(C(=O)O)=C(S[C@@H]3CN[C@H](C(=O)Nc4cccc(C(=O)O)c4)C3)[C@H](C)[C@H]12 [ERTAPENEM],0.12 µg/mL,0.25 µg/mL,100%,0.12 µg/mL,0.5 µg/mL,100%,–,–,–,–,–,–,–,–,–,–,–
GENTAMICIN,1 µg/mL,16 µg/mL,66.7%,< 0.25 µg/mL,8 µg/mL,88.9%,–,–,27.8%,3.7%,–,–,–,–,–,–,–
CO/N=C(\C(=O)N[C@@H]1C(=O)N2C(C(=O)[O-])=C(C[N+]3(C)CCCC3)CS[C@H]12)c1csc(N)n1 [CEFEPIME],8 µg/mL,32 µg/mL,50%,≤ 1 µg/mL,≤ 1 µg/mL,100%,–,≤ 1 µg/mL,11.1%,–,–,–,–,–,–,–,–
O=C(O)c1cn(C2CC2)c2cc(N3CCNCC3)c(F)cc2c1=O [CIPROFLOXACIN],> 16 µg/mL,> 16 µg/mL,16.7%,≤ 0.06 µg/mL,> 16 µg/mL,85.2%,–,–,83.3%,11.1%,–,–,–,–,–,–,–
C[C@H]1COc2c(N3CCN(C)CC3)c(F)cc3c(=O)c(C(=O)O)cn1c23.C[C@H]1COc2c(N3CCN(C)CC3)c(F)cc3c(=O)c(C(=O)O)cn1c23.O [LEVOFLOXACIN],16 µg/mL,32 µg/mL,16.7%,≤ 0.06 µg/mL,16 µg/mL,88.9%,–,–,83.3%,26.6%,–,–,–,–,–,–,–
CO[C@@]1(NC(=O)Cc2cccs2)C(=O)N2C(C(=O)O)=C(COC(N)=O)CS[C@@H]21 [CEFOXITIN],8 µg/mL,32 µg/mL,61.1%,256 µg/mL,> 256 µg/mL,–,–,–,16.7%,100%,–,–,–,–,–,–,–
C[C@H]1c2cccc(O)c2C(=O)C2=C(O)[C@]3(O)C(=O)C(C(N)=O)=C(O)[C@@H](N(C)C)[C@@H]3[C@@H](O)[C@@H]21.O [DOXYCYCLINE],4 µg/mL,64 µg/mL,61.1%,2 µg/mL,64 µg/mL,66.7%,–,–,33.3%,18.5%,–,–,–,–,–,–,–
